Results as given in ChEMBL document CHEMBL1159122 (Bioorg Med Chem, 2010).
pIC50: −log10 of the molar value. Activity calls are given as the source filed them. The calls are words filed in the database; no cut-off is given here.

Columns and labels:
[1] = test system: THP-1; assay: Antiinflammatory activity in human THP1 cells assessed as inhibition of LPS-induced TNFalpha release at 1 uM by ELISA; format: functional
Summary of the method: (§1)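 THP-1 monocytes differentiated to macrophages over 72 h with conditioned medium from cells given 200 ng/mL PMA for 24 h, washed, and rested 24 h. Cells pretreated with compound (0.01–10 uM) for 1 h at 37 °C, then stimulated with 100 ng/mL LPS for 24 h. TNF-α release measured, mean ± SD of duplicates.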

[2] = target: T1, Prostaglandin G/H synthase 2 (Homo sapiens) (UniProt P35354); assay: Inhibition of human recombinant COX2 expressed in insect Sf9 cells at 10 uM by enzyme immunoassay
T1 sequence (whole entry): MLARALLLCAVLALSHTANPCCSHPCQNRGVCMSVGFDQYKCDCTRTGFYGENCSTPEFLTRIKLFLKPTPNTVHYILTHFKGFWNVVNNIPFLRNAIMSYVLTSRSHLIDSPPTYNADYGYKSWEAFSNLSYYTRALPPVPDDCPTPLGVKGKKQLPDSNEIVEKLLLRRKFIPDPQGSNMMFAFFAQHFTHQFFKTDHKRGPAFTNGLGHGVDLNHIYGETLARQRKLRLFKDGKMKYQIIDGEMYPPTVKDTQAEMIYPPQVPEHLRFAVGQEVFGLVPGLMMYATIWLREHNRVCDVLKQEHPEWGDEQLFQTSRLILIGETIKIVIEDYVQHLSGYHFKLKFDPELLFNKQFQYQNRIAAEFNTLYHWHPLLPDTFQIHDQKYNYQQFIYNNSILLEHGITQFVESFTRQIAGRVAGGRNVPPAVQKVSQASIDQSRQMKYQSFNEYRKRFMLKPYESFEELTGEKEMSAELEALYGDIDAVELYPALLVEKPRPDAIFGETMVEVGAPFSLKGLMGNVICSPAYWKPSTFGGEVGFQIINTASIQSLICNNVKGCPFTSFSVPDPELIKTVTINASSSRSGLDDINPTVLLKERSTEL

[3] = target: T2, Prostaglandin G/H synthase 1 (Mus musculus, UniProt P22437); assay: Inhibition of COX1 in mouse RAW264.7 cells by enzyme immunoassay; format: cell-based
T2 sequence (P22437 whole entry): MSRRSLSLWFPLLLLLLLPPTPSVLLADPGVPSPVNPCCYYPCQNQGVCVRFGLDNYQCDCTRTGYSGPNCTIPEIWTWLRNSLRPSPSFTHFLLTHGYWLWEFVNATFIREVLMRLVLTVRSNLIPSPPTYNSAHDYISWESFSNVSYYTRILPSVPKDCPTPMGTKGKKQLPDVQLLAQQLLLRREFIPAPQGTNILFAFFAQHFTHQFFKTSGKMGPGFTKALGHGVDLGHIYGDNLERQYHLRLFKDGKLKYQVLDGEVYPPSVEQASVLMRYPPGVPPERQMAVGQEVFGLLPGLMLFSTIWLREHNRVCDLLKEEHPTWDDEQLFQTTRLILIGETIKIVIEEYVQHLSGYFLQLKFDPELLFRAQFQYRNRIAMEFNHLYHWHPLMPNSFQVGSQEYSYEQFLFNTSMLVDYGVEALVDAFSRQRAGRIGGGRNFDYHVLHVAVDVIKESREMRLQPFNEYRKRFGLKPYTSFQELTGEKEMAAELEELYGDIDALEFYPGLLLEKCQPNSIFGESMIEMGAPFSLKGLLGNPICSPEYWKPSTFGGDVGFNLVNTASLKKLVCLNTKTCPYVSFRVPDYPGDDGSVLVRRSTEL
Summary of the method: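 RAW 264.7 cells (5×10^5/well) grown overnight in DMEM with 10% FBS, then washed with PBS. Cells were not LPS-stimulated. Serum-free, phenol red-free DMEM; compound pretreatment 1 h at 37 °C, then 30 µM arachidonic acid for 30 min at 37 °C. PGE2 in the medium measured by EIA.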

[4] = test system: THP-1; assay: Antiinflammatory activity in human THP1 cells assessed as inhibition of LPS-induced TNFalpha release at 10 uM by ELISA; format: functional; summary of the method: as §1
[5] = target: T3, Prostaglandin G/H synthase 1 (Homo sapiens, UniProt P23219); assay: Inhibition of human recombinant COX1 in human platelets at 10 uM by enzyme immunoassay
T3 sequence (P23219 whole entry): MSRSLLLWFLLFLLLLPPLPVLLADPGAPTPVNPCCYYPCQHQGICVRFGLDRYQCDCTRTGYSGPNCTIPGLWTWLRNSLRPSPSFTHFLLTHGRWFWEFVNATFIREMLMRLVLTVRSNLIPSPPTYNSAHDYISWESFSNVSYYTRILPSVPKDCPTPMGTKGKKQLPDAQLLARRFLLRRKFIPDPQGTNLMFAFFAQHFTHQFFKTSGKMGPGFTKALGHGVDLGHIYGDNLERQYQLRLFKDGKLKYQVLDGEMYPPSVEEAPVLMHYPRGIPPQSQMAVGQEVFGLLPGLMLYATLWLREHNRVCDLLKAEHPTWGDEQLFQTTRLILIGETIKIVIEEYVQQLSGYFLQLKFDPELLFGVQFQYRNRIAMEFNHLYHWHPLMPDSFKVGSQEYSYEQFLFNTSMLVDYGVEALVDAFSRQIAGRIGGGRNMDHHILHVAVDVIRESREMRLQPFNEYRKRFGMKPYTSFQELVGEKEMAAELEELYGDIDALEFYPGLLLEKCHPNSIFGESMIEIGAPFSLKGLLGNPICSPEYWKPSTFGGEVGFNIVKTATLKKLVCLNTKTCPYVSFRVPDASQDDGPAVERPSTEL
Summary of the method: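 Washed human platelets (5×10^7 cells/mL) in modified HEPES buffer pH 7.4, preincubated with compound 15 min at 37 °C. Reaction started with 100 µM arachidonic acid, run 15 min at 37 °C, stopped with 1 N HCl. PGE2 quantified by EIA.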

[6] = target: T4, Prostaglandin G/H synthase 2 (Mus musculus, UniProt Q05769); assay: Inhibition of COX2 in mouse RAW264.7 cells by enzyme immunoassay
T4 sequence (Q05769 whole entry): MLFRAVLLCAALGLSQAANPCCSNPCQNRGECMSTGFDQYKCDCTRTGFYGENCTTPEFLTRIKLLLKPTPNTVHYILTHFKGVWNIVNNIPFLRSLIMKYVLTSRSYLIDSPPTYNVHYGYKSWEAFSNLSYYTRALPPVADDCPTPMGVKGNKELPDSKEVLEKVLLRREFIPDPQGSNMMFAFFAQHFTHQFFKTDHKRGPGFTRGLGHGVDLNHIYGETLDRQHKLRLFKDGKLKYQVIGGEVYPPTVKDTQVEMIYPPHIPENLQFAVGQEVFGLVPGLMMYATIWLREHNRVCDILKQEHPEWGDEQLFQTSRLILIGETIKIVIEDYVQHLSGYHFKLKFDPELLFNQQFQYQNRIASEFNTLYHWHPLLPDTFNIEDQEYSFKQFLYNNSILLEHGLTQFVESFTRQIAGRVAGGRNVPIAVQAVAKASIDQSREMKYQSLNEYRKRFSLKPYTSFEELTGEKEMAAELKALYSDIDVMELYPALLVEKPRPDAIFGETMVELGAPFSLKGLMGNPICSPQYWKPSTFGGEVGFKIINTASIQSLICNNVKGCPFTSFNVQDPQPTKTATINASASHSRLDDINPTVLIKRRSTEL

[7] = target: T5, Polyunsaturated fatty acid 5-lipoxygenase (Homo sapiens, UniProt P09917); assay: Inhibition of LOX5 in human PMBL by enzyme immunoassay
T5 sequence (P09917 whole entry): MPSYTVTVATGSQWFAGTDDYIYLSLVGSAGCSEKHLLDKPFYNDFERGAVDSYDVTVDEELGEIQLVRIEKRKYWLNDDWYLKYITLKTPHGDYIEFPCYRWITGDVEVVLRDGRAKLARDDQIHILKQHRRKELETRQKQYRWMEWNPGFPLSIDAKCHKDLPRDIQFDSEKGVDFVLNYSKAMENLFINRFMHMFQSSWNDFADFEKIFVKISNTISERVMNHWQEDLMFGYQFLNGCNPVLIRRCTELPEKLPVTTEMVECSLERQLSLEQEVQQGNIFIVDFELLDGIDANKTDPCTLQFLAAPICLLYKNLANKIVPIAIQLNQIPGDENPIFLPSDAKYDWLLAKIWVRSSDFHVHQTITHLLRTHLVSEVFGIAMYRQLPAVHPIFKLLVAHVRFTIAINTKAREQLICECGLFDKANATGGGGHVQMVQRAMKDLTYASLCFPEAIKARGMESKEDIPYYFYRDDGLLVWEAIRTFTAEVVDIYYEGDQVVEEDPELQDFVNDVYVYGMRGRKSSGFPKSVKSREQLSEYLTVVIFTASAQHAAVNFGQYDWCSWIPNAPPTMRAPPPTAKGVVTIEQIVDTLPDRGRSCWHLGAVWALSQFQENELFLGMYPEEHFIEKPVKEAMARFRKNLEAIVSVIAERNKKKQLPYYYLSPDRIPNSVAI
Summary of the method: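 Human peripheral blood mononuclear leukocytes (5×10^6 cells/mL) in HBSS pH 7.4, preincubated with compound 15 min at 37 °C. Stimulated with 30 µM A23187 for 15 min at 37 °C, stopped with 1 N HCl, neutralized with NaOH and centrifuged. Supernatant LTB4 measured by EIA.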

[8] = test system: THP-1; assay: Antiinflammatory activity in human THP1 cells assessed as inhibition of LPS-induced TNFalpha release by ELISA; format: functional, cell-based
Summary of the method: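 Differentiated THP-1 macrophages were used. They were made by 72 h culture in conditioned medium from THP-1 cells treated with 200 ng/mL PMA for 24 h, washed and rested 24 h. Cells were preincubated with compounds at 0.01, 0.1, 1 and 10 µM for 1 h at 37 °C, then stimulated with 100 ng/mL LPS for 24 h. Duplicate determinations, mean ± SD.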

[9] = target: T1, Prostaglandin G/H synthase 2 (Homo sapiens); settings: THP-1, at 10 µM
[10] = target: T3, Prostaglandin G/H synthase 1; assay: Inhibition of human recombinant COX1 in human platelets by enzyme immunoassay
Summary of the method: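 Source was washed human platelets (5×10^7 cells/mL) in modified HEPES buffer, pH 7.4. Compounds were preincubated 15 min at 37 °C, then 100 µM arachidonic acid was added for 15 min at 37 °C. The reaction was stopped with 1 N HCl. COX-1 activity was read as PGE2 by EIA.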

[11] = target: T6, Prostaglandin G/H synthase 2 (Homo sapiens, UniProt P35354); assay: Inhibition of human recombinant COX2 expressed in insect Sf9 cells by enzyme immunoassay
T6 sequence (P35354 whole entry): T1 sequence (whole entry)

[12] = target: Mitogen-activated protein kinase 14 (Homo sapiens) (UniProt Q16539); assay: Inhibition of p38alpha MAPK at 10 uM
Sequence of Mitogen-activated protein kinase 14 (Homo sapiens) (Q16539 whole entry): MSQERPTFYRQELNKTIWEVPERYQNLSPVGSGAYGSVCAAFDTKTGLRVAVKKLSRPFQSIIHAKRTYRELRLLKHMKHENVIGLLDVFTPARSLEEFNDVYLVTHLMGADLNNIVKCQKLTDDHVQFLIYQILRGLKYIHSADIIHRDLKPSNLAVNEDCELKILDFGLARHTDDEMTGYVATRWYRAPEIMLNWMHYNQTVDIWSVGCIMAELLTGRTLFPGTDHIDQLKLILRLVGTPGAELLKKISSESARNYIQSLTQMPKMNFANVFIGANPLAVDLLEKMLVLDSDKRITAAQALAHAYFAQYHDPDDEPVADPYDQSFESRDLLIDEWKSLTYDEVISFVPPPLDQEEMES

Work on `C[C@@H]1C[C@H]2[C@@H]3CCC4=CC(=O)C=C[C@]4(C)[C@@]3(F)[C@@H](O)C[C@]2(C)[C@@]1(O)C(=O)CO` [DEXAMETHASONE] yielded an inhibition at 1 µM [1] of 89%.
For `O=[N+]([O-])c1ccc2c(c1)S(c1ccc(Br)cc1)=NS2(=O)=O` (stereo unspecified), the inhibition [2] was 23%, the pIC50 [3] was 5.82 and the Activity [4] was “inactive”. For the same compound, the inhibition [5] was 39%, the pIC50 [6] was 4.74 and the pIC50 [7] was 6.33.
`O=[N+]([O-])c1ccc2c(c1)S(=O)(=O)N=S2c1ccc(Br)cc1` (stereo unspecified) gave a pIC50 [8] of 6.36, a pIC50 [3] of 5.68 and an inhibition at 10 µM [4] of 92%. It also gave an inhibition [9] of 77%, a pIC50 [10] of 5.17 and a pIC50 [11] of 5.77. The inhibition [12] was “inactive”, the pIC50 [6] was 5.36 and the pIC50 [7] was 5.91.
With `CS(=O)(=O)Nc1ccc([N+](=O)[O-])cc1OC1CCCCC1` [NS-398] the pIC50 [3] was 4.20.
Work on `NS(=O)(=O)c1ccc2c(c1)S(c1ccc(Br)cc1)=NS2(=O)=O` (stereo unspecified) yielded an inhibition [2] of 27% and an inhibition [5] of 17%.
For `Cc1ccc(-c2cc(C(F)(F)F)nn2-c2ccc(S(N)(=O)=O)cc2)cc1`, the Activity [4] was “inactive”.
In the case of `COc1ccc2c(c1)c(CC(=O)NCCc1ccccc1)c(C)n2C(=O)c1ccc(Cl)cc1`, the pIC50 [3] was 4.25.
